# Measured values: ChEMBL document CHEMBL3853305, “Synthesis, characterization and antitubercular activities of novel pyrrolyl hydrazones and their Cu-complexes” (Eur J Med Chem, 2016)
# pIC50: −log10 of the molar value.
# Legend:
# [1] = test system: Mycobacterium tuberculosis; assay: Antitubercular activity against Mycobacterium tuberculosis H37Rv after 5 days by microplate alamar blue assay; format: functional; details: for MIC: Mycobacterium tuberculosis, H37Rv, 120 h
# Method in brief: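 Middlebrook 7H9 broth; serial dilutions of 0.2–100 μg/mL made in the plate. Incubated at 37°C for 5 days, then 1:1 alamar blue/10% Tween 80 added and incubated 24 h. MIC is the lowest concentration that prevents the blue-to-pink change. Ethambutol and rifampicin were standards.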
# [2] = Cytotoxicity against human A549 cells assessed as decrease in cell viability after 72 hrs by MTT assay; format: toxicity, cell-based
# Method in brief: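 Human A549 lung adenocarcinoma cells; viability read as cellular MTT conversion to formazan in a non-radioactive cell proliferation kit. Cisplatin was the positive control. IC50 values are means ± SEM of three independent experiments.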
# [3] = target: T1, Enoyl-[acyl-carrier-protein] reductase [NADH] (Mycobacterium tuberculosis, UniProt P9WGR1); assay: Inhibition of His6-tagged recombinant Mycobacterium tuberculosis InhA expressed in protease-deficient Escherichia coli (BL21) using trans-2-dodecenoyl-coenzyme A as substrate assessed as NADH oxidation
# T1 sequence (P9WGR1 whole entry): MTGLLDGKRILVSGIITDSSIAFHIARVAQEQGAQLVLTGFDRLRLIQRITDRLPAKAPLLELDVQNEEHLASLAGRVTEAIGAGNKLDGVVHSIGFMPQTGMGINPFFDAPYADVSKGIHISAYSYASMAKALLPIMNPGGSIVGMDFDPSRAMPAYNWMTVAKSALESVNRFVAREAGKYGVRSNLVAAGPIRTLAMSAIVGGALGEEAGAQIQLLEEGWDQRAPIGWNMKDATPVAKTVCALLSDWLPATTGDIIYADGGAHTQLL
# Method in brief: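 InhA-6xHis from E. coli BL21 (pHAT5/InhA), induced overnight with 1 mM IPTG at 20°C, purified on Ni-NTA and desalted. Assay at 25°C in 30 mM PIPES, 150 mM NaCl, pH 6.8, with 250 μM NADH, 50 μM DDCoA and 5% DMSO final. Compound screened at 50 μM. % inhibition taken from slopes with and without inhibitor. Triclosan was the reference.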
SMILES,-logMIC [1],MIC [1] [mg/L],IC50 at 72 h [2] [µM],pIC50 [3]
C/C(=N\NC(=O)c1ccc(-n2cccc2)cc1)C(=O)Nc1ccc(F)cc1,5.2,6.25,,
COc1cccc(NC(=O)/C(C)=N/NC(=O)c2ccc(-n3cccc3)cc2)c1,4.3,50,,
C/C(CCC(=O)Nc1ccc(Br)cc1)=N\NC(=O)c1ccc(-n2cccc2)cc1,5.2,6.25,,
C/C(=N\NC(=O)c1ccc(-n2cccc2)cc1)C(=O)Nc1cccc(F)c1,4.58,12.5,,
C/C(=N\NC(=O)c1ccc(-n2cccc2)cc1)C(=O)Nc1cc(Cl)cc(Cl)c1,4.9,12.5,,
C/C(CCC(=O)Nc1ccccc1)=N\NC(=O)c1ccc(-n2cccc2)cc1,4.3,50,,
C/C(CCC(=O)Nc1ccccc1Cl)=N\NC(=O)c1ccc(-n2cccc2)cc1,4.6,25,,
C/C(=N\NC(=O)c1ccc(-n2cccc2)cc1)C(=O)Nc1cccc(Br)c1,4.9,12.5,,
C/C(=N\NC(=O)c1ccc(-n2cccc2)cc1)C(=O)Nc1cc(Br)cc(Br)c1,4.9,12.5,,
C/C(=N\NC(=O)c1ccc(-n2cccc2)cc1)C(=O)Nc1ccc(Br)cc1,5.5,3.12,441,
C/C(=N\NC(=O)c1ccc(-n2c(C)ccc2C)cc1)C(=O)Nc1c(Cl)cccc1Cl,4,100,,
C/C(CCC(=O)Nc1ccc(Cl)cc1)=N\NC(=O)c1ccc(-n2cccc2)cc1,5.5,3.12,406,
C/C(=N/NC(=O)c1ccc(-n2cccc2)cc1)C(N)=O,4.3,50,,
COc1ccc(NC(=O)/C(C)=N/NC(=O)c2ccc(-n3cccc3)cc2)cc1,4.3,50,,
C/C(CCC(=O)Nc1cccc(Br)c1)=N\NC(=O)c1ccc(-n2cccc2)cc1,4.9,,,
C/C(=N\NC(=O)c1ccc(-n2cccc2)cc1)C(=O)Nc1c(Cl)cccc1Cl,4.6,25,,
C/C(CCC(=O)Nc1cc(Cl)cc(Cl)c1)=N\NC(=O)c1ccc(-n2cccc2)cc1,4.6,25,,
C/C(CCC(=O)Nc1cccc(F)c1)=N\NC(=O)c1ccc(-n2cccc2)cc1,4.6,12.5,,
C/C(CCC(=O)Nc1cccc(Cl)c1)=N\NC(=O)c1ccc(-n2cccc2)cc1,,12.5,,
C/C(CCC(=O)Nc1ccc(F)cc1)=N\NC(=O)c1ccc(-n2cccc2)cc1,5.5,3.12,438,5.11
C/C(CCC(=O)Nc1ccccc1F)=N\NC(=O)c1ccc(-n2cccc2)cc1,4.6,25,,
C/C(=N\NC(=O)c1ccc(-n2cccc2)cc1)C(=O)Nc1ccccc1F,4.3,25,,
C/C(=N\NC(=O)c1ccc(-n2c(C)ccc2C)cc1)C(=O)Nc1ccc(Br)cc1,5.2,6.25,,
COc1ccc(NC(=O)/C(C)=N/NC(=O)c2ccc(-n3c(C)ccc3C)cc2)cc1,4.6,25,,
COc1ccccc1NC(=O)CC/C(C)=N/NC(=O)c1ccc(-n2cccc2)cc1,4,100,,
CC[C@@H](CO)NCCN[C@@H](CC)CO [ETHAMBUTOL],,0.5,,
NNC(=O)c1ccncc1 [ISONIAZID],,,> 450,
CO[C@H]1/C=C/O[C@@]2(C)Oc3c(C)c(O)c4c(O)c(c(/C=N/N5CCN(C)CC5)c(O)c4c3C2=O)NC(=O)/C(C)=C\C=C\[C@H](C)[C@H](O)[C@@H](C)[C@@H](O)[C@@H](C)[C@H](OC(C)=O)[C@@H]1C [RIFAMPIN],,0.4,,
